Consider 7 molecules from ChEMBL document CHEMBL1821705 (J Med Chem, 2011).

Data set [1] is described as follows: Half-life in cynomolgus monkey at 0.5 mg/kg, iv. It counts as ADME, organism-based, Macaca fascicularis. Further details: dose 0.5 mg/kg, route intravenous. The settings on record: in vivo. An outline of the steps:
(§1)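 Fasted cynomolgus monkeys, n = 2 per route, given 0.5 mg/kg po or iv in 20% EtOH, 10% Cremophor EL, 15% PEG400, 15% HPCD, 0.02 mol/L HCl in water. Heparinized blood taken at 0.08–48 h (iv) or 0.50–48 h (po). Plasma stored at −80 °C, analyzed by LC-MS/MS. Parameters from noncompartmental analysis.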

In data set [2] the target is Proto-oncogene tyrosine-protein kinase Src (Homo sapiens, UniProt P12931). The data set is described as follows: Inhibition of SRC activity by TR-FRET assay.
In data set [3] the target is T1, Protein kinase C beta type (Homo sapiens, UniProt P05771). Description: Inhibition of PKCb2 activity by fluorescence polarization assay. On the technique in general: In fluorescence polarisation assays a small probe gives low polarisation when free and higher when bound to something large.
T1 sequence (P05771 whole entry): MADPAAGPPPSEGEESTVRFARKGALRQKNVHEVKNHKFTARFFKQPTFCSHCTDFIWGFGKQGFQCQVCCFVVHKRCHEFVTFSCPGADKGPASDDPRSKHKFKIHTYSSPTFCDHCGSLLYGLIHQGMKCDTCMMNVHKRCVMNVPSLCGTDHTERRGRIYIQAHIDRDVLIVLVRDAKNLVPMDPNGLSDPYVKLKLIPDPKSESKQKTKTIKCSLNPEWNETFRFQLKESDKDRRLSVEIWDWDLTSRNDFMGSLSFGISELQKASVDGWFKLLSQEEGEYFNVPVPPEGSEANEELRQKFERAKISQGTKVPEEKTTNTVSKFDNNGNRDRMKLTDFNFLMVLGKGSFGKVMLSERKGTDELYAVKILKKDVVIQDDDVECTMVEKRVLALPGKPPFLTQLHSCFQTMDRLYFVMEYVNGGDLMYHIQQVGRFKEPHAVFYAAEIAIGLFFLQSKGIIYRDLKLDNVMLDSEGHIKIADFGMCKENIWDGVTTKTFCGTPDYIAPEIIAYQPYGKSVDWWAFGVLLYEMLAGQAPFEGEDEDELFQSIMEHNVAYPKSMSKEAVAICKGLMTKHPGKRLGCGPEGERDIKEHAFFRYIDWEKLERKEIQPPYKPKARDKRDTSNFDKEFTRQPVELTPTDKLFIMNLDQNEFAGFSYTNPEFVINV
Data set [4] in a line: Total clearance in cynomolgus monkey at 0.5 mg/kg, iv. The format is ADME, organism-based, Macaca fascicularis. The conditions noted are these: in vivo. Set-up: dose 0.5 mg/kg, route intravenous. A digest of the protocol:
as §1

Data set [5] deals with T1, Protein kinase C beta type. The data set is described as follows: Inhibition of PKCb1 activity by fluorescence polarization assay.
Data set [6] is described as follows: Oral bioavailability in cynomolgus monkey at 0.5 mg/kg. It counts as ADME, organism-based, Macaca fascicularis. The conditions noted are these: in vivo. A digest of the protocol: as §1
Data set [7] concerns the target T2, Aurora kinase A (Homo sapiens, UniProt O14965).
T2 sequence (O14965 whole entry): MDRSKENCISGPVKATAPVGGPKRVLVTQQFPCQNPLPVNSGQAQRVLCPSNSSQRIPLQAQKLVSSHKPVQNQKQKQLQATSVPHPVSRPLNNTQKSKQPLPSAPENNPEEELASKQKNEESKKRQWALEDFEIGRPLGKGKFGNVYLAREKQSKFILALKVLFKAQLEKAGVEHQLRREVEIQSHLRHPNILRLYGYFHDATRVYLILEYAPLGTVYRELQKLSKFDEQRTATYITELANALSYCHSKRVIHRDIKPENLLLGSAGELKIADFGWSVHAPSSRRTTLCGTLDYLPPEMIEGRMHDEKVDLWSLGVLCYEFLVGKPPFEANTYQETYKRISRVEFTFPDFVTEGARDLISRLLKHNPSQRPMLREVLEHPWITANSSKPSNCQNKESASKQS
The data set is described as follows: Inhibition of Aurora-A activity by fluorescence polarization assay.

For data set [8], the target named is RAC-alpha serine/threonine-protein kinase (Homo sapiens, UniProt P31749). The data set is described as follows: Inhibition of AKT1 activity by fluorescence polarization assay.
In data set [9] the target is Insulin receptor (Homo sapiens, UniProt P06213). Description: Inhibition of INSR activity by TR-FRET assay. (In TR-FRET formats the signal depends on donor and acceptor labels being close together.)
Data set [10] has as its target Mast/stem cell growth factor receptor Kit (Homo sapiens, UniProt P10721). Description: Inhibition of KIT activity by TR-FRET assay.
Data set [11] in a line: Cmax in cynomolgus monkey at 0.5 mg/kg, po. The format is ADME, organism-based, Macaca fascicularis. Further details: dose 0.5 mg/kg, route oral. The conditions noted are these: in vivo. An outline of the steps:
as §1

The nature of data set [12]: Clearance in human liver microsome at 1 uM after 30 mins by LC/MS analysis in the presence of NADPH. It counts as ADME. The conditions noted are these: liver microsomes. An outline of the steps: (§2)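 Compound at 1 μM incubated with human or mouse liver microsomes (0.5 mg protein/mL) in 50 mM phosphate buffer pH 7.4 with 1 mM NADPH, 37 °C, 30 min. Stopped with acetonitrile, centrifuged. Remaining compound in the supernatant quantified by LC/MS.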

Data set [13] addresses Insulin-like growth factor 1 receptor (Homo sapiens, UniProt P08069). The data set is described as follows: Inhibition of IGF1R activity by TR-FRET assay.
The nature of data set [14]: Volume of distribution at steady state in cynomolgus monkey at 0.5 mg/kg, iv. The format is ADME, organism-based, Macaca fascicularis. The conditions noted are these: in vivo, read-out: Vdss. Further details: dose 0.5 mg/kg, route intravenous. A digest of the protocol:
as §1

For data set [15], the system named is KARPAS-299. The data set is described as follows: Antitumor activity against human KARPAS299 xenografted in SCID mouse assessed as tumor growth inhibition at 2 mg/kg, po administered for 11 days after 8 days of tumor implantation. The format is functional. The settings on record: read-out: TGI. An outline of the steps:
(§3)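 KARPAS-299 grown as sc tumors in SCID mice. Dosing started when tumors reached about 200 mm³, with four mice per group randomized. Vehicle or compound given by oral sonde once daily for 11 days; vehicle 10% DMSO, 10% Cremophor EL, 15% PEG400, 15% HPCD. Tumor volume taken as (L × W²)/2, measured twice weekly. TGI = [1 − (T − T₀)/(C − C₀)] × 100.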
A general note: A xenograft is tissue or cells of one species grown in another, often human tumour cells in immunodeficient mice.

Data set [16] deals with Fibroblast growth factor receptor 2 (Homo sapiens, UniProt P21802). Description: Inhibition of FGFR2 activity by TR-FRET assay.
The nature of data set [17]: Clearance in mouse liver microsome at 1 uM after 30 mins by LC/MS analysis in the presence of NADPH. The format is ADME. The settings on record: liver microsomes. An outline of the steps: as §2
In data set [18] the target is Vascular endothelial growth factor receptor 2 (Homo sapiens, UniProt P35968). Description: Inhibition of KDR activity by TR-FRET assay.
For data set [19], the system named is KARPAS-299. Description: Antitumor activity against human KARPAS299 xenografted in po dosed SCID mouse assessed as decrease in tumor volume. It counts as functional, organism-based. A digest of the protocol:
as §3

Data set [20] is described as follows: Half-life in cynomolgus monkey at 0.5 mg/kg, po. The conditions noted are these: in vivo. Further details: dose 0.5 mg/kg, route oral. The format is ADME, organism-based, Macaca fascicularis. An outline of the steps:
as §1

The subject of data set [21] is KARPAS-299. The data set is described as follows: Antitumor activity against human KARPAS299 xenografted in SCID mouse assessed as tumor growth inhibition at 6 mg/kg, po administered for 11 days after 8 days of tumor implantation. The format is functional. The conditions noted are these: read-out: TGI. A digest of the protocol: as §3
The target in data set [22] is Receptor tyrosine-protein kinase erbB-2 (Homo sapiens, UniProt P04626). The data set is described as follows: Inhibition of HER2 activity by TR-FRET assay.
Data set [23] deals with Hepatocyte growth factor receptor (Homo sapiens, UniProt P08581). The data set is described as follows: Inhibition of MET activity by TR-FRET assay.
Sequence of Hepatocyte growth factor receptor (P08581 whole entry): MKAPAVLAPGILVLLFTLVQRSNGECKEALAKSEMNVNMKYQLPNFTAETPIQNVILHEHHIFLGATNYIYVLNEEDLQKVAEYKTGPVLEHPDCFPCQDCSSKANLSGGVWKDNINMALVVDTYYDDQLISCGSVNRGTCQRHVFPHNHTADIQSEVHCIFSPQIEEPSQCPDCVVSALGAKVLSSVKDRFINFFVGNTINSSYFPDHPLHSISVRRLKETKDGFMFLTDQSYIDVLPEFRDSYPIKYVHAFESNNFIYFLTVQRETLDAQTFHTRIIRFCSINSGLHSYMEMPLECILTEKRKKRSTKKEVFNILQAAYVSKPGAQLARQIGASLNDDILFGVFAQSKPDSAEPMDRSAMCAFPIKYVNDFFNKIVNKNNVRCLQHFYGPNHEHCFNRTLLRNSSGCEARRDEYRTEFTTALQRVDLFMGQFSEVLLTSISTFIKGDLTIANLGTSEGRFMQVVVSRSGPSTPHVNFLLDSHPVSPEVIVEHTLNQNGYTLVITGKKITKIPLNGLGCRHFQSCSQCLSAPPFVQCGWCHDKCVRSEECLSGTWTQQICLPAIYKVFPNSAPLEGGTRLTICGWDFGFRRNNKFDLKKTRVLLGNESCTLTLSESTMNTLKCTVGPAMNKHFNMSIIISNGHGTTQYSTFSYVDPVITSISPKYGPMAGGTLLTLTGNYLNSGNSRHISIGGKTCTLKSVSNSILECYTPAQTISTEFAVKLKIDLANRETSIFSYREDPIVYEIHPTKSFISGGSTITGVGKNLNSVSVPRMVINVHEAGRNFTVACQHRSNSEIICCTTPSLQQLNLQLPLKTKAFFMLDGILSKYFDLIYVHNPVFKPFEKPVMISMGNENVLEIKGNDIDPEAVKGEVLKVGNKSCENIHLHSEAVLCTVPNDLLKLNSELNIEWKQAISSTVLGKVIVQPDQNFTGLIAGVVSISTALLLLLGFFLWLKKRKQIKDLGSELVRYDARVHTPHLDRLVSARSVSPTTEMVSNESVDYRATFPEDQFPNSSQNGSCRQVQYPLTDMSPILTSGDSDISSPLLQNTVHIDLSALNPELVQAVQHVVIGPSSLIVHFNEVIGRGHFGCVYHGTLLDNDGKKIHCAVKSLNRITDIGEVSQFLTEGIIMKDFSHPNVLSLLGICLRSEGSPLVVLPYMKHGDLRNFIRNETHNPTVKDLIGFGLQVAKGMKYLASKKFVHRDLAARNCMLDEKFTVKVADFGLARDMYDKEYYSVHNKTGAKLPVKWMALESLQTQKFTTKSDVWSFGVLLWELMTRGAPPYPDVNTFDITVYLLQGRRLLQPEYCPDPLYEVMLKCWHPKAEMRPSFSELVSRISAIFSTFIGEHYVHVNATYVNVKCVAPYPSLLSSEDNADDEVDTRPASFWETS
The target in data set [24] is RAF proto-oncogene serine/threonine-protein kinase (Homo sapiens, UniProt P04049). The data set is described as follows: Inhibition of Raf-1 activity assessed as MEK1/2 phosphorylation. A digest of the protocol: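 Raf-1 activity read as phosphorylation of MEK1/2, detected with europium-labelled anti-phospho-MEK1/2 (Ser217/221) antibody.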
Data set [25] addresses Protein kinase C alpha type (Homo sapiens, UniProt P17252). Description: Inhibition of PKCA activity by fluorescence polarization assay.
For data set [26], the target named is Tyrosine-protein kinase ABL1 (Homo sapiens, UniProt P00519). Description: Inhibition of ABL activity by TR-FRET assay.
Data set [27] has as its system KARPAS-299. The data set is described as follows: Antitumor activity against human KARPAS299 xenografted in SCID mouse assessed as tumor growth inhibition at 20 mg/kg, po administered for 11 days after 8 days of tumor implantation. It counts as functional. The settings on record: read-out: TGI. A digest of the protocol:
as §3

Data set [28] deals with KARPAS-299. The data set is described as follows: cells. The settings on record: Homo sapiens, KARPAS-299, 96 h.
A short description of data set [29]: AUC in cynomolgus monkey at 0.5 mg/kg, po. Set-up: dose 0.5 mg/kg, route oral. The format is ADME, organism-based, Macaca fascicularis. The settings on record: plasma. An outline of the steps: as §1
Data set [30] has as its target ALK tyrosine kinase receptor (Homo sapiens, UniProt Q9UM73).

As usually defined, the half-life is the time in which the quantity being followed falls by half. By IC50 is commonly meant the concentration needed to halve the response being measured. In general, clearance refers to the volume of plasma or blood freed of the substance per unit of time. The term bioavailability denotes the share of a dose that reaches the circulation, judged against a reference dose that is usually intravenous. As a reminder, the Cmax is the peak of the concentration-time curve. The term microsomal CLint denotes the rate of metabolic loss divided by the concentration. As usually defined, the AUC is concentration integrated over time.

The structures appear in SMILES notation.

Sequence of ALK tyrosine kinase receptor (Q9UM73 whole entry): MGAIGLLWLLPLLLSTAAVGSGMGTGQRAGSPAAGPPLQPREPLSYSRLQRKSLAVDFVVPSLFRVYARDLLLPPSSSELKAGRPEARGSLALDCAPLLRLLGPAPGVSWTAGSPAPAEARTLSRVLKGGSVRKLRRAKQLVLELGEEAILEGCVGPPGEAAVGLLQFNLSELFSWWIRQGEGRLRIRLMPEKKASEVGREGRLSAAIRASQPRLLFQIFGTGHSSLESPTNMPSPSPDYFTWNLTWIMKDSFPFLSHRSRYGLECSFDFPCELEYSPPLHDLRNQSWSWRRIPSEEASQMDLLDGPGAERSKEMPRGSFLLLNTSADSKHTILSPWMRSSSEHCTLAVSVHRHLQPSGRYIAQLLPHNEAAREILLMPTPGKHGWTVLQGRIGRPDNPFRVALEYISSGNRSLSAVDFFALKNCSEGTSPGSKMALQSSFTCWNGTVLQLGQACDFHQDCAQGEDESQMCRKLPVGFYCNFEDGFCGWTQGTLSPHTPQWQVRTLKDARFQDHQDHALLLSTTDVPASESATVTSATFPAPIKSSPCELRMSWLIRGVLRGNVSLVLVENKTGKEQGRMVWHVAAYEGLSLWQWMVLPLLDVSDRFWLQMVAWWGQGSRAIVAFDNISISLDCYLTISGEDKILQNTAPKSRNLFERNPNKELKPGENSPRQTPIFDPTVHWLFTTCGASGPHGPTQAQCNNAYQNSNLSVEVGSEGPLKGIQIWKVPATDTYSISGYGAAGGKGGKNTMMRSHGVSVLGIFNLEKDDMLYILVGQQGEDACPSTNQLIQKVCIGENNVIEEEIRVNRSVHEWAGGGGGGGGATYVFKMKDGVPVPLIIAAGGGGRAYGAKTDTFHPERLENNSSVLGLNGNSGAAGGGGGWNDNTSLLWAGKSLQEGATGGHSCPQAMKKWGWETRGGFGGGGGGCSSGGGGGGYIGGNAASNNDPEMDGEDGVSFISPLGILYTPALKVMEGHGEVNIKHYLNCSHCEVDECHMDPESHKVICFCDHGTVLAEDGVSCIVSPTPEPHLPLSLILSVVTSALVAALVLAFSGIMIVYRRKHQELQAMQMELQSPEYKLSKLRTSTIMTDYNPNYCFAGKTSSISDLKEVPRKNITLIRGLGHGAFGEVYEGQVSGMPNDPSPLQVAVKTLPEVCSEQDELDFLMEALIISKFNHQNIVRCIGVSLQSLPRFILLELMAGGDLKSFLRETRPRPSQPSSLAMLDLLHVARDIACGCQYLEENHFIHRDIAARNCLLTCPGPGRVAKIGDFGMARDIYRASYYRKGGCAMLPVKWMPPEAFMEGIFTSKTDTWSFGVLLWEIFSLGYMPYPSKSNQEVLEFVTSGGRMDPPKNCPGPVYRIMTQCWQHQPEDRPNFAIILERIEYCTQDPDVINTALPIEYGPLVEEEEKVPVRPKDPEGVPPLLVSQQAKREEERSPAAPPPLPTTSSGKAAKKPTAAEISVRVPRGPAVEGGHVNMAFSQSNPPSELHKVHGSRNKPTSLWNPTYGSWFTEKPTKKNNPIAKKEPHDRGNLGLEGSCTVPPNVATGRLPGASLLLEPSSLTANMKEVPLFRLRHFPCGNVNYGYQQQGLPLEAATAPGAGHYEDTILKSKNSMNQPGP
Sequence of Mast/stem cell growth factor receptor Kit (P10721 whole entry): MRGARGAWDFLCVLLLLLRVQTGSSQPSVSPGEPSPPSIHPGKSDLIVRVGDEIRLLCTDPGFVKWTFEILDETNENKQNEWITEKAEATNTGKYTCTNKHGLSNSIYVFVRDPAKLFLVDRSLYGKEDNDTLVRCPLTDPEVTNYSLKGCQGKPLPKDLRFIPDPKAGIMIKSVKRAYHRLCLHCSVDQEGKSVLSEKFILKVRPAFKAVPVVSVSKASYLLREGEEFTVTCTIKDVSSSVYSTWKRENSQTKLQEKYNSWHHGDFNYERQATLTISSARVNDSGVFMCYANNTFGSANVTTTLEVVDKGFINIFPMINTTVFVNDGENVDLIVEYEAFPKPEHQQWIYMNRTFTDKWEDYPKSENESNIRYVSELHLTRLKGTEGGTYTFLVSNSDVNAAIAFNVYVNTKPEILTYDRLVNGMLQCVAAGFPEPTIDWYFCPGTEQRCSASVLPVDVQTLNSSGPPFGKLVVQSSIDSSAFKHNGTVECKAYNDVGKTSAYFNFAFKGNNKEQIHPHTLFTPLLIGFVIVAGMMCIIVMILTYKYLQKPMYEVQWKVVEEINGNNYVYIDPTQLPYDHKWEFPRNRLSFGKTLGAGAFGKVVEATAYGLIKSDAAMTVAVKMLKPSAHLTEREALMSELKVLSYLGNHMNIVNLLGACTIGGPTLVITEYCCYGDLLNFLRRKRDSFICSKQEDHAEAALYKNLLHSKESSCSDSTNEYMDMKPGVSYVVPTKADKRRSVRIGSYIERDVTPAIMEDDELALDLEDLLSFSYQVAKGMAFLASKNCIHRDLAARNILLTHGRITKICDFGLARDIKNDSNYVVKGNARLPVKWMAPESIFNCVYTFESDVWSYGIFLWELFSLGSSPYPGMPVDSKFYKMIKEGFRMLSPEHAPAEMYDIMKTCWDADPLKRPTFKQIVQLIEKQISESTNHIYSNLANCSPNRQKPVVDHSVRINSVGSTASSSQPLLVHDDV

In the case of `CCc1cc2c(cc1N1CCN(C3COC3)CC1)C(C)(C)c1[nH]c3cc(C#N)ccc3c1C2=O`, the half-life in data set [1] is 5.3 h; in data set [20] it was 6.25 h. The half-inhibitory concentration (IC50) in [2] was over 50000 nM; in [3], over 50000 nM; in data set [5], over 50000 nM; in data set [7] it was over 50000 nM; in data set [8], over 50000 nM; in [9] it was 460 nM. Further, the IC50 was over 5000 nM in data set [10]; over 50000 nM in [13]; over 50000 nM in [16]; over 5000 nM in data set [18]; over 50000 nM in data set [22]; over 5000 nM in [23]. Also, the IC50 in data set [24] is over 50000 nM; in [25] it was over 50000 nM; in data set [26], over 50000 nM; in data set [28], 12.8 nM. In data set [4], this molecule displayed a clearance of 0.73 mL/min/kg. In addition, the bioavailability in data set [6] is 28.2%. The concentration in data set [11] peaked (Cmax) at 327 ng/mL. For the same molecule, the values for the microsomal CLint at 1 µM in data set [12] and in data set [17] were 17 µL/min/mg and 4.5 µL/min/mg, respectively. In addition, the Vd in [14] turned out to be 0.296 L/kg. Moreover, the inhibition in vivo at 2 mg/kg in data set [15] was 49%. Further, the Activity entry in data set [19] was “Dose-dependent effect”. In addition, the inhibition in vivo at 6 mg/kg in data set [21] came out at 103%. Further, in data set [27], the inhibition in vivo at 20 mg/kg is 119%. The molecule further gave an AUC in data set [29] of 3270 ng·h/mL.
With `Cc1cc2c(cc1N1CCN(C3COC3)CC1)C(C)(C)c1[nH]c3cc(C#N)ccc3c1C2=O`, the IC50 in data set [10] is 49.8 nM; in data set [30] it was 10.6 nM; in [18], 60.8 nM; in data set [23], over 5000 nM; in data set [28], 14.8 nM. For the same molecule, the microsomal CLint at 1 µM in data set [12] turned out to be 22.6 µL/min/mg; in [17] it was 7 µL/min/mg.
Take `CC1(C)c2cc(N3CCN(C4COC4)CC3)ccc2C(=O)c2c1[nH]c1cc(C#N)ccc21`: the IC50 is 83.9 nM in [10], 137 nM in [18] and over 5000 nM in data set [23].
Take `CC1(C)c2cc(N3CCN(C4COC4)CC3)c(CCC3CCCC3)cc2C(=O)c2c1[nH]c1cc(C#N)ccc21`: the IC50 in data set [10] was over 5000 nM; in data set [18] it was over 5000 nM; in [23] it was over 5000 nM; in data set [28] it was 544 nM. In addition, the figures for the microsomal CLint at 1 µM in data set [12] and in [17] were 17.8 µL/min/mg and 44.7 µL/min/mg, respectively.
For the molecule `CC(C)c1cc2c(cc1N1CCN(C3COC3)CC1)C(C)(C)c1[nH]c3cc(C#N)ccc3c1C2=O`, the IC50 in data set [10] is over 5000 nM; in [30], 66.4 nM; in data set [18], over 5000 nM; in data set [23] it was over 5000 nM; in data set [28], 118 nM. Moreover, the microsomal CLint at 1 µM in data set [12] was 17.4 µL/min/mg; in data set [17] it was 4.1 µL/min/mg.
As for `C#Cc1cc2c(cc1N1CCN(C3COC3)CC1)C(C)(C)c1[nH]c3cc(C#N)ccc3c1C2=O`, the IC50 in data set [10] was 2420 nM; in data set [30], 2.7 nM; in data set [18] it was 455 nM; in [23], over 5000 nM. Moreover, the microsomal CLint at 1 µM in data set [12] stood at 18.9 µL/min/mg; in data set [17], 2.1 µL/min/mg.
As to `CCCc1cc2c(cc1N1CCN(C3COC3)CC1)C(C)(C)c1[nH]c3cc(C#N)ccc3c1C2=O`, the IC50 in [10] is over 5000 nM; in data set [30], 15.1 nM; in data set [18], over 5000 nM; in data set [23], over 5000 nM; in data set [28] it was 25.3 nM. For the same molecule, the microsomal CLint at 1 µM in [12] was determined as 19.4 µL/min/mg; in data set [17] it was 4.7 µL/min/mg.
